Most compounds without a hit are left out; they make up all but 4.5% or so of the library.
GPR7 antagonist: GPR7 receptor antagonists, primary screen, cell-based, fluorescence, single concentration; Neuropeptides B/W receptor type 1 (Homo sapiens), P48145; GPR7-expressing cells, fluorescence antagonist assay; inhibition, % at 4.4 µM; actives 1.1% (n = 290,000); in the data active = inhibition above about 16%, passing the limit was not always enough;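 note: cells stimulated with the agonist NPW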
CHO parental Ca: ATP-evoked calcium signal inhibitors, parental CHO, primary screen, counter-screen for OX1R antagonist project, cell-based, fluorescence, Fluo-8 calcium dye. parental CHO-K1, ATP-induced calcium, Fluo-8 fluorescence. inhibition, % at 5.6 µM. actives 0.63% (n = 330,000). AID 463079, 2010;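 active = inhibition above that plate's mean sample inhibition plus 3 SD, cut at about 26% in these data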
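Material: Parental CHO cells | Reagent: ATP | Compound dosing: Single nominal dose of 5.6 µM per compound | Detection: Intracellular calcium via Fluo-8 no-wash fluorescent dye | Read-out: % inhibition of ATP-induced calcium mobilization | Benchmarks: Low control ATP plus DMSO, high control DMSO only | Replicates: Singlicate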
OX1R antag-1: antagonists of human orexin 1 receptor (OX1R). actives 1.8% (n = 330,000). AID 485270, 2010. OX1R-expressing cells, FRET antagonist read-out. Orexin/Hypocretin receptor type 1 (Homo sapiens), O43613. inhibition, % at 6.6 µM; in the data active = inhibition mostly above about 38%, no sharp cut-off; inactive = mostly below about 40%
Target sequence (O43613 whole entry, looked up): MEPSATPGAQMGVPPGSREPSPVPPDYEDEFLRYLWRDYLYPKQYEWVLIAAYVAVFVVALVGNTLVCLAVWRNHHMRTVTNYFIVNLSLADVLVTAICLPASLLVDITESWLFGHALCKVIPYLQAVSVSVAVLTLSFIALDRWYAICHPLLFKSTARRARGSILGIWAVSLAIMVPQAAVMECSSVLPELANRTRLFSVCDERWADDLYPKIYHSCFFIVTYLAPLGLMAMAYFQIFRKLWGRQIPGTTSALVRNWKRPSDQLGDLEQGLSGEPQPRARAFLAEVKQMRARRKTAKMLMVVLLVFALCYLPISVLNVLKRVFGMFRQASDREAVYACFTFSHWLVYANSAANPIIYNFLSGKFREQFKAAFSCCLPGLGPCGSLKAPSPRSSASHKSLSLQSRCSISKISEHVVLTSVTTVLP
OX1R antag-2: OX1R (HCRTR1) antagonists, primary screen, fluorescence, CHO/OX1R cells, Fluo-8 calcium, orexin A. Fluo-8 calcium fluorescence. inhibition, % at 5 µM. actives 0.43% (n = 330,000). AID 434989, 2010;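 active = inhibition above its plate's threshold, mean inhibition of all tested compounds on the plate plus 3 SD, cut at about 37% in these data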
TAAR1 ag: human TAAR1 agonists, primary screen, Fluo-8 calcium fluorescence, CHO RD-HGA16 cells; AID 624467, 2012; Trace amine-associated receptor 1 (Homo sapiens), Q96RJ0; actives 0.99% (n = 360,000); vehicle wells 0%, saturating PEA agonist 100%; activation, % at 3 µM;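 active = activation above the mean activation of all test compounds in the run plus 3 SD, cut at about 38% in these data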
Target sequence (Q96RJ0 whole entry, looked up): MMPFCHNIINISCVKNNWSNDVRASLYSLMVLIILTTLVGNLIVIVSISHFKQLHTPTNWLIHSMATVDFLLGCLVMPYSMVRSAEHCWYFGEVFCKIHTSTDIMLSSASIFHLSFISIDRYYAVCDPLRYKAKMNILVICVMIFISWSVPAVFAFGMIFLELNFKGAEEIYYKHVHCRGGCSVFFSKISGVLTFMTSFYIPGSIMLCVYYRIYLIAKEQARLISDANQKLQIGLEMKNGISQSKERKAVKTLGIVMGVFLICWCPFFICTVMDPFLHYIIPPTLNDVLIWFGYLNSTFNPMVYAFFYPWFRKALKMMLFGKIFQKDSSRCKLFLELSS
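System: CHO-derived RD-HGA16 cells with stable Gα16 and human TAAR1 / Times: 17-24 h plating, Fluo-8 75 min 37 °C, 30 min RT / Technique: calcium-sensitive Fluo-8 signal, excitation 470-495, emission 515-575 nm / Measure: % activation relative to PEA EC100 response / Benchmarks: DMSO and PEA EC100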
TAAR1 antag: human TAAR1 antagonists, primary screen, Fluo-8 calcium fluorescence, CHO RD-HGA16 cells; Trace amine-associated receptor 1 (Homo sapiens), Q96RJ0; antagonist; inhibition, % at 3 µM; actives 1.5% (n = 360,000);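 active = inhibition above a per-plate cutoff, the mean inhibition of test compounds on that plate plus 3 SD, cut at about 49% in these data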
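System: RD-HGA16 CHO cells with stable hTAAR1 and Gα16 | Probe or stimulus: EC80 β-phenethylamine stimulus | Dosing: 3 µM, single point | Times: Dye loading 75 min at 37 °C, then 30 min room temperature | Measured by: Fluo-8 calcium-sensitive fluorescence | Read-out basis: % inhibition of agonist calcium response | Replicates: n of 1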
TAAR1 nonsel count: nonselective antagonists in TAAR1 counter-screen cells, counter-screen for hTAAR1 antagonist project, cell-based, fluorescence, calcium; shares compounds with TAAR1 antag; counterscreen cell line, antagonist mode; inhibition, % at 3 µM; actives 77% (n = 2,400); in the data active = inhibition above about 22%;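 note: CHO-Ga16 host cells stimulated with ATP at an EC80 level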
TAAR1 ant conf: human TAAR1 antagonists, retest of hits, confirmation, cell-based, fluorescence; shares compounds with TAAR1 antag; TAAR1-expressing cells, fluorescence antagonist read-out; inhibition, % at 3 µM; actives 40% (n = 2,400); in the data active = inhibition above about 49%;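 note: CHO-Ga16 host cells challenged with agonist PEA near its EC80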
Ga16 nonsel ag: calcium activation in Ga16-expressing cells, counter-screen for TAAR1 antagonist project, cell-based, fluorescence. shares compounds with TAAR1 antag. agonist counterscreen. activation, % at 3 µM. actives 18% (n = 2,400); in the data active = activation above about 12%
TAAR1 ag count: TAAR1 activation by candidate antagonists – cell-based, fluorescence, counter-screen for TAAR1 antagonist project; shares compounds with TAAR1 antag; hTAAR1 cell line, agonist mode; activation, % at 3 µM; actives 2% (n = 2,400); AID 651955, 2012; in the data active = activation above about 37%;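 note: CHO cells stably expressing TAAR1 with calcium dye readout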
Numbers stand for hits; i = inactive; nt = not tested or not shown; ! = a repeat was not active.

SMILES	GPR7 antagonist	CHO parental Ca	OX1R antag-1	OX1R antag-2	TAAR1 ag	TAAR1 antag	TAAR1 nonsel count	TAAR1 ant conf	Ga16 nonsel ag	TAAR1 ag count
Cc1ccc(S(=O)(=O)N2C[C@H]3C(=O)C[C@@H](c4cccc(Cl)c4)N(S(=O)(=O)c4ccc(C)cc4)[C@H]3C[C@H]2c2ccc(Cl)cc2)cc1	nt	nt	nt	nt	i	i	nt	nt	nt	nt
O=C(CN1CCN(Cc2ccccc2)CC1)N=Nc1c(O)[nH]c2ccccc12	i	i	i	i	i	i	nt	nt	nt	nt
CCN(CC(=O)Nc1c(F)cccc1F)C(=O)c1cc(S(=O)(=O)N(C)C)ccc1N1CCCC1	nt	i	i	i	i	i	nt	nt	nt	nt
CCCCC[C@@H]1C=C(C(=O)O)[C@H](c2ccc3c(c2)OCO3)N1S(=O)(=O)c1ccc(C)cc1	nt	i	i	i	i	i	nt	nt	nt	nt
COc1ccccc1NC(=O)CCc1nnc2ccc(N3CCN(C)CC3)nn12	i	i	i	i	i	i	nt	nt	nt	nt
COc1ccc(S(=O)(=O)NCCc2ccc(F)cc2)cc1	i	i	i	i	i	i	nt	nt	nt	nt
CCC1CN(C(=O)N2CCC(C(=O)NCCc3ccc(OC)cc3OC)CC2)c2ccccc2O1 (stereo not drawn)	i	i	i	i	i	56	35	54	i	i
Cc1cc(Cl)ccc1OCC(=O)NNC(=O)C1CCN(c2ncnc3sc(C)c(C)c23)CC1	nt	i	33	i	i	78	39	52	14	i
Cc1ccc(Cn2cccc(NC(=O)NC3CCCCC3)c2=O)cc1	i	i	i	i	i	i	nt	nt	nt	nt
OCc1ccccc1-c1cnc2cccnn12	nt	nt	nt	nt	i	i	nt	nt	nt	nt
O=C(NC1(Cc2ccccc2)CCN(CCCc2ccccc2)C1=O)c1ccccc1 (stereo not drawn)	nt	i	i	i	i	66.4	26.4	i	i	i
COc1cccc(NC(=O)C(=O)N/N=C/c2cc(C)n(-c3ccc(Cl)c(Cl)c3)c2C)c1	i	i	i	i	i	i	nt	nt	nt	nt
COc1ccc(N2CCN(S(=O)(=O)c3cc(-c4cc(C)no4)ccc3C(C)C)CC2)cc1	i	i	i	i	i	i	nt	nt	nt	nt
CCC(C)(C(=O)NC1CCCC1)N(Cc1cccs1)C(C)=O (stereo not drawn)	i	i	i	i	i	i	nt	nt	nt	nt
O=C(c1ccc(-c2nc3ccccc3s2)o1)N1CCN(c2ccccc2O)CC1	i	i	i	i	i	64	29	i	i	i
COCCN1Cc2cc(C(=O)OC)c3c(c2C1=O)c1cc(OC)ccc1n3C(=O)c1ccccc1	nt	nt	nt	nt	i	74.3	34.2	58.1	i	i
COc1ccc(-c2nc3c(c(=O)n(C)c(=O)n3C)n2CC2CC(c3ccccc3)=NO2)cc1OC (stereo not drawn)	i	i	i	i	i	62	30	50	i	i
CC(C)(C)OC(=O)N1CCC(NC(=O)c2nc[nH]c2C(=O)NCC(=O)OCc2ccccc2)CC1	i	i	i	i	i	70	31	59	i	i
COc1cccc2cc(-c3nc4ccccc4[nH]3)c(=O)oc12	i	i	i	i	i	i	nt	nt	nt	nt
O=C(Cc1c[nH]c2ccccc12)Nc1ccc(Nc2cccnc2)c(Br)c1	nt	nt	nt	nt	i	i	nt	nt	nt	nt
COc1ccc(CC(=O)NCc2ccc(Cl)cc2)cc1S(=O)(=O)N1CCOCC1	nt	nt	nt	nt	i	i	nt	nt	nt	nt
C[C@H](NC(=O)c1nc[nH]c1C(=O)NCc1ccc(CNC(=O)OC(C)(C)C)cc1)c1ccccc1	nt	i	i	i	i	68.0	38.2	i	i	i
CCOC(=O)C1CCCN(c2cc(C)nc3cc(-c4ccc(Cl)cc4)nn23)C1 (stereo not drawn)	i	i	i	i	i	i	nt	nt	nt	nt
COc1cc(/C=N\NC(=O)c2cccnc2)ccc1OC(=O)c1ccccc1Cl	i	i	i	i	i	54	28	i	16	i
N#C/C(=C\c1cc2ccccc2nc1N1CCOCC1)C(=O)Nc1ccc(N2CCOCC2)cc1	i	i	i	i	i	58.7	30.2	i	i	i
SMILES	GPR7 antagonist	CHO parental Ca	OX1R antag-1	OX1R antag-2	TAAR1 ag	TAAR1 antag	TAAR1 nonsel count	TAAR1 ant conf	Ga16 nonsel ag	TAAR1 ag count
CC1(C)N=C(SCC(=O)Nc2ccccc2)C(c2ccc(Cl)cc2)=N1	i	i	i	i	i	54	i	i	i	i
COc1cccc2cc(C(=O)c3ccc([N+](=O)[O-])cc3)oc12	i	i	i	i	i	i	nt	nt	nt	nt
Cc1cc(C)nc(NC(=NCCc2c[nH]c3ccccc23)NC(=O)Nc2ccccc2)n1	i	i	i	i	i	64	30	54	i	i
C#Cc1cccc(NC(=O)c2ccc3c(c2)C(=O)N(Cc2cccnc2)C3=O)c1	i	i	i	i	i	84.8	42.4	61.5	13.9	i
CCOc1ccc(C(=O)CCC(=O)N2CCN(S(=O)(=O)c3cccc(F)c3)CC2)cc1	nt	i	i	i	i	70	i	i	i	i
COc1ccc(S(=O)(=O)Nc2c(NC3CCCCC3)c3ccccc3oc2=O)cc1OC	i	i	i	i	i	50.8	i	i	i	i
COc1ccc(CN(C)CC(=O)Nc2ccccc2C(=O)NC2CC2)cc1F	nt	i	i	i	i	i	nt	nt	nt	nt
CCCCCCCCN1C(=O)[C@@H](CC(=O)N2CCN(C(=O)C3CC3)CC2)C[C@@]2(C(=O)OC)C1=C[C@H](C(C)(C)C)O[C@@H]2C	nt	nt	nt	nt	i	i	nt	nt	nt	nt
CCOC(=O)Cc1nnc(NC(=O)COc2ccc(OC)cc2)s1	i	i	i	i	i	i	nt	nt	nt	nt
CC(=O)C1=C(C)N(Cc2ccc(Br)cc2)C(=S)NC1c1cccc(F)c1 (stereo not drawn)	nt	nt	nt	nt	i	i	nt	nt	nt	nt
CCC(C)Sc1cc(-c2nc3ccccn3c2NC2CCCCC2)ccc1OC (stereo not drawn)	nt	i	i	i	i	78.5	42.1	63.1	i	i

Screening data: PubChem BioAssay, The Scripps Research Institute Molecular Screening Center
